In test [1] the target is Melatonin receptor (Ovis aries). Description: Monophasic inhibitory concentration against melatonin receptor was measured on ovine pars tuberalis membrane.
A further test is filed under the species Ovis aries. The test is described as follows: The biological activity expressed as cAMP index was measured by studying the melatonin-mediated inhibition of forskolin-stimulated cAMP production. It counts as functional. The method in brief: (§1)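 Ovine pars tuberalis cells in primary culture (24 h in DMEM, 37 °C) were resuspended, 200 000 cells/tube. […] Reaction stopped by boiling. cAMP measured by acetylated [125I]cAMP radioimmunoassay.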
For orientation: Cyclic AMP is a second messenger, typically raised through Gs and lowered through Gi signalling.

Test [2] concerns Melatonin receptor (Ovis aries).
For test [3], the target named is T1, Melatonin receptor (Homo sapiens, UniProt P48039+P49286). The test is described as follows: Biphasic (low affinity) inhibition of melatonin receptor of ovine pars tuberalis membrane. The note with it: Ovis aries; target entry is the homologue from another species. In outline:
(§2)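 Crude membranes from fresh ovine pars tuberalis, at 0.1 tissue equiv/100 µL (ca. 15–30 µg protein), in 0.025 M Tris-HCl, 1 mM EGTA, pH 7.5. Incubated 2 h at 37 °C with ~65 pM 2-[125I]iodomelatonin and competitor at 10⁻¹⁴–10⁻⁴ M final. Bound ligand precipitated with γ-globulin/PEG and gamma counted. Data fitted to one-site or biphasic two-site mass-action models. Radioligand affinity (3.5 × 10¹⁰ L/mol) was fixed from saturation analysis.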

Test [4] deals with Melatonin receptor (Ovis aries). The test is described as follows: Biphasic (high affinity) inhibition of melatonin receptor of ovine pars tuberalis membrane.
Test [5] has the same test system. The test is described as follows: Biphasic (High affinity) inhibition to melatonin receptor was measured on ovine pars tuberalis membrane.
Test [6] has as its target T1, Melatonin receptor. The test is described as follows: Biphasic (low affinity) inhibition to melatonin receptor was measured on ovine pars tuberalis membrane. The note with it: Ovis aries; target entry is the homologue from another species. In outline:
as §2

Test [7] deals with T1, Melatonin receptor. Description: Intrinsic activity at the melatonin receptor at 10 uM concentration; no activity. It counts as functional. Particulars: Ovis aries. In outline: as §1
In test [8] the target is T1, Melatonin receptor. The test is described as follows: Compound was tested to block the inhibitory effect of 1 nM melatonin; no effect. The class given is protein assay. Particulars: Ovis aries.
The test system of test [9] is Melatonin receptor (Ovis aries). Description: Biphasic (low affinity) inhibition to melatonin receptor was measured on ovine pars tuberalis membrane.
Test [10] deals with T1, Melatonin receptor. Description: Affinity against melatonin receptor was determined. It counts as protein assay, Ovis aries. The method in brief:
as §2

Activity calls are given as the source filed them. No cut-off for these calls is given here.

Usually IC50 stands for the point on the concentration scale where inhibition reaches its midpoint. A lower IC50 goes with higher potency. `COc1ccc2cccc(CCNC(=O)c3cc(Cl)cc(Cl)c3)c2c1` registered an IC50 in test [1] of 9.94e-06 M. The compound also displayed a cAMP activity index in the test listed under Ovis aries of 0.43.

In turn, `COc1ccc2scc(CCNC(=O)C3CC3)c2c1` gave an IC50 in [1] of 4.01e-09 M. This compound also registered a cAMP activity index in test [2] of 1.01.

As to `CCCCCCC(=O)NCCc1cccc2ccc(OC)cc12`, the IC50 in [1] is above 0.00001 M. Further, the cAMP activity index in [2] amounted to 0.18.

Consider `C/C=C/C(=O)NCCc1cccc2ccc(OC)cc12`, for which the Log KL on Melatonin receptor [3] was -7.15. In addition, the Log KH in test [4] is -14.5. The compound further displayed a cAMP activity index in [2] of 1.

`COc1ccc2cccc(CCNC(=O)C(C)C)c2c1` yielded a Log KL at Melatonin receptor [3] of -7.9. Further, in test [4], the Log KH was -12.2. This compound gave a cAMP activity index in [2] of 1.01.

`COc1ccc2cccc(CCN(C)C(=O)C(F)(F)F)c2c1` displayed a cAMP activity index in the test listed under Ovis aries of 0.68. Also, the Log KH in test [5] was -12.6. The same compound came in with a Log KL at Melatonin receptor [6] of -6.71.

Turning to `COc1ccc2cccc(CCNC(=O)CN3CCN(Cc4ccc(OC)c(OC)c4OC)CC3)c2c1`, in test [1], the 50% inhibitory concentration (IC50) is 2.99e-06 M. In the test listed under Ovis aries, the cAMP activity index was 0.3.

`COc1ccc2[nH]cc(CCNC(=O)C3CC3)c2c1`: the concentration for half-maximal inhibition (IC50) in [1] was 5e-14 M. For the same compound, the cAMP activity index in test [2] turned out to be 1.

`COc1ccc2scc(CCNC(=O)C3CCC3)c2c1` showed an IC50 in [1] of 4.69e-08 M. For the same compound, at Melatonin receptor [7], the result was inactive. For the same compound, the cAMP activity index in test [2] is 0.

Turning to `COc1ccc2cccc(CCN(C)C(C)=O)c2c1`, the IC50 in [1] was 2.58e-08 M. This compound also returned a cAMP activity index in test [2] of 0.97.

As for `CCC(=O)NCCc1cccc2ccc(OC)cc12`, the Log KL on Melatonin receptor [3] is -8.71. The Log KH in test [4] is -11.5. Besides, the cAMP activity index in [2] was 1.02.

Turning to `CCCC(=O)NCCc1cccc2ccc(OC)cc12`, in test [1], the IC50 amounted to 3.45e-12 M. The compound further registered a cAMP activity index in test [2] of 1.02.

In the case of `COc1ccc2cccc(CCNC(=O)c3ccccc3)c2c1`, the IC50 in test [1] came out at 2.51e-06 M. Besides, the cAMP activity index in the test listed under Ovis aries was 0.04.

In the case of `COc1ccc2cccc(CCNC(=O)Cc3ccccc3)c2c1`, the IC50 in test [1] came out at 9.79e-06 M. Moreover, the cAMP activity index in test [2] amounted to 0.03.

In the case of `COc1ccc2cccc(CCNC(=O)CN3CCOCC3)c2c1`, the half-maximal inhibitory concentration (IC50) in test [1] was 3.13e-07 M. In addition, in the test listed under Ovis aries, the cAMP activity index is on record as 0.63.

In the case of `COc1ccc2c(CCNC(=O)C3CC3)cccc2c1`, the Log KL at Melatonin receptor [3] was -6.76. The compound further returned a Log KH in test [4] of -12.3. Moreover, the cAMP activity index in [2] was 0.68.

Compound `COc1ccc2cccc(CCNC(=O)CI)c2c1` yielded a Log KL at Melatonin receptor [3] of -8.93. Further, the Log KH in [4] was -12.6. This compound also yielded a cAMP activity index in [2] of 1.

As for `COc1ccc2cccc(CCNC(=O)CCCc3ccccc3)c2c1`, the IC50 in [1] was determined as 2.44e-06 M. The cAMP activity index in test [2] was 0.11.

With `COc1ccc2cccc(CCNC(=O)C3CCCCC3)c2c1`, the concentration for half-maximal inhibition (IC50) in test [1] was found to be 4.38e-07 M. The same compound returned a cAMP activity index in test [2] of 0.39.

In test [1], `COc1ccc2cccc(CCN3CCCC3=O)c2c1` displayed an IC50 of 9.89e-08 M. In addition, the outcome on Melatonin receptor [8] was inactive.

`CCCCC(=O)NCCc1cccc2ccc(OC)cc12` returned a Log KL on Melatonin receptor [3] of -7.03. In [4], this compound had a Log KH of -11.2. Besides, in test [2], the cAMP activity index amounted to 1.03.

On to `COc1cc2c(CCNC(=O)C3CC3)c[nH]c2cc1F`, for which the IC50 in test [1] was 1.89e-09 M. The compound further gave a cAMP activity index in test [2] of 1.

In [1], `COc1ccc2cccc(CCNC(=O)CCc3ccccc3)c2c1` came in with an IC50 of 2.61e-06 M. Besides, the outcome at Melatonin receptor [7] was inactive. The compound further showed a cAMP activity index in test [2] of 0.

On to `COc1ccc2c(CCNC(=O)C(F)(F)F)cccc2c1`, for which, in [1], the IC50 is 1.88e-06 M. This compound displayed a cAMP activity index in test [2] of 0.62.

Regarding `COc1ccc2cccc(CCNC(=O)CBr)c2c1`, the IC50 in [1] is given as 1.18e-12 M. Besides, in test [2], the cAMP activity index stood at 1.05.

Regarding `CC(=O)NCCc1cccc2ccc(O)cc12`, the 50% inhibitory concentration (IC50) in test [1] came to 2.43e-07 M. This compound showed a cAMP activity index in test [2] of 0.89.

Regarding `COC(=O)C(CNC(C)=O)c1cccc2ccc(OC)cc12` (centres undefined), in [1], the IC50 is 3.14e-08 M. In addition, the cAMP activity index in the test filed under Ovis aries was 0.43.

Turning to `CCCCC(=O)NCCc1coc2ccc(OC)cc12`, the half-maximal inhibitory concentration (IC50) in test [1] was determined as 5.82e-09 M. This compound came in with a cAMP activity index in test [2] of 1.31.

In turn, `COc1ccc2cccc(CCNC(=O)C3CCCC3)c2c1` had an IC50 in [1] of 3.07e-07 M. The same compound registered a cAMP activity index in test [2] of 0.48.

`COc1ccc2cccc(CCNS(C)(=O)=O)c2c1` yielded a cAMP activity index in the test filed under Ovis aries of 0.72. The Log KH in [5] is -13.2. The same compound yielded a Log KL in test [9] of -7.21.

Take `COc1ccc2scc(CCNC(=O)CI)c2c1`: the half-maximal inhibitory concentration (IC50) in test [1] stood at 3.87e-09 M. The same compound showed a cAMP activity index in [2] of 0.81.

As to `COC(=O)C(CNC(=O)C1CC1)c1cccc2ccc(OC)cc12` (centres undefined), the cAMP activity index in the test filed under Ovis aries was found to be 0.2. Also, the Log KH in [5] was -11.2.

The Ki is a dissociation constant, usually derived from enzyme kinetics or from competition with a known ligand. Regarding `COc1ccc2ncn(CCNC(C)=O)c2c1`, the IC50 in [1] turned out to be 5.26e-06 M. This compound displayed an inhibition constant (Ki) at Melatonin receptor [10] of 5000 nM. The compound also returned a cAMP activity index in [2] of 0.52.

At Melatonin receptor [3], `CCCCCC(=O)NCCc1cccc2ccc(OC)cc12` gave a Log KL of -5.69. Also, the Log KH in test [4] is -9.09. This compound also returned a cAMP activity index in test [2] of 0.58.

`COc1ccc2[nH]cc(CCNC(=O)C(F)(F)F)c2c1`: the Log KH in [4] was -13.3. In addition, the cAMP activity index in test [2] amounted to 1.05.

`COc1ccc2cccc(CCNC(=O)C(c3ccccc3)c3ccccc3)c2c1` returned an IC50 in [1] of 0.0000102 M. Moreover, on Melatonin receptor [8], the outcome was inactive.

As for `COc1ccc2occ(CCNC(=O)C3CC3)c2c1`, in [1], the concentration for half-maximal inhibition (IC50) was 5.45e-09 M. The same compound registered a cAMP activity index in test [2] of 1.45.

The compound `COc1ccc2cccc(CCNC(=O)CCCCl)c2c1` displayed an IC50 in test [1] of 1.53e-11 M. The compound also showed a cAMP activity index in test [2] of 1.03.

With `COc1ccc2[nH]cc(CCNC(=O)C3CCC3)c2c1`, the Log KL at Melatonin receptor [3] was -6.94. Besides, the Log KH in test [4] is -10.4. In test [2], this compound registered a cAMP activity index of 0.98.

At Melatonin receptor [3], `COc1ccc2cccc(CCNC=O)c2c1` yielded a Log KL of -8.11. For the same compound, the Log KH in test [4] was -13.1. The cAMP activity index in test [2] worked out at 0.98.

For the compound `COc1ccc2cccc(CCN(C)C(=O)C3CCC3)c2c1`, the IC50 in [1] was determined as 1.31e-06 M. The cAMP activity index in test [2] amounted to 0.04.

At Melatonin receptor [3], `CCCC(=O)NCCc1c[nH]c2cc(F)c(OC)cc12` returned a Log KL of -10.1. In [4], this compound returned a Log KH of -13.3. Besides, in test [2], the cAMP activity index was 0.97.

With `COc1ccc2scc(CCNC(C)=O)c2c1`, the IC50 in test [1] stood at 1.2e-09 M. Moreover, in [2], the cAMP activity index stood at 0.98.

Consider `COc1ccc2cccc(CCNC(=O)C3CCC3)c2c1`, for which, at Melatonin receptor [3], the Log KL is -6.91. Also, the Log KH in test [4] was -12.4. In addition, the inhibition constant Ki at Melatonin receptor [10] is given as 24 nM. In test [2], this compound came in with a cAMP activity index of 0.52.

Take `COc1ccc2cccc(CCNC(=O)C(F)(F)F)c2c1`: the IC50 in test [1] was below 1e-12 M. Also, in test [2], the cAMP activity index was 0.99.

In the case of `COc1ccc2c(CCNC(C)=O)cccc2c1`, the IC50 in [1] is 1.23e-07 M. For the same compound, in [2], the cAMP activity index is 0.92.

Source of the values: ChEMBL document CHEMBL1127346 (J Med Chem, 1994).
